From ChEMBL document CHEMBL4765352, “Discovery of AdipoRon analogues as novel AMPK activators without inhibiting mitochondrial complex I” (Eur J Med Chem, 2020)
Activity calls are given as the source filed them. The calls are words filed in the database; no cut-off is given here.

Tests used:
C2C12 [1] = assay: Activation of AMPK in mouse C2C12 cells assessed as increase in AMPK phosphorylation in presence of CaMKKbeta inhibitor STO-609; type: cell-based; conditions: filed as activator
[2] = Metabolic stability in human liver microsomes assessed as half life preincubated for 5 mins followed by NADPH addition and measured up to 45 mins by LC/MS analysis; type: ADME, Microsome; conditions: time 50 min
Procedure, shortened: (§1)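 Compound was preincubated with mouse (ICR/CD-1) or human liver microsomes in potassium phosphate buffer at 37 °C for 5 min, then NADPH was added to start the reaction. Samples were quenched with acetonitrile containing tolbutamide internal standard at 0, 5, 15, 30 and 45 min. Parent compound measured by LC/MS; ketanserin served as control.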

[3] = Toxicity in db/db mouse assessed as effect on serum AST level at 100 mg/kg, ig administered for 10 weeks; type: organism-based; conditions: in vivo, po, 1680 h
Procedure, shortened: (§2)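 db/db mice, 5 weeks old, grouped by matching baseline blood glucose and body weight. Dosed intragastrically once daily at 100 mg/kg in 0.5% methylcellulose; vehicle-treated db/db and db/m mice served as controls. Body weight and fasting blood glucose measured weekly. Serum ALT and AST measured after 10 weeks. Data given as mean ± SEM.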

C2C12 [4] = assay: Activation of AMPK in mouse C2C12 cells assessed as increase in ACC phosphorylation at 10 uM by Western blotting analysis; type: cell-based; conditions: filed as activator, time 0.5-24 hrs, TDE = time-dependent effect
Procedure, shortened: (§3)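 C2C12 myoblasts differentiated in DMEM with 2% horse serum for 5-7 days until myotubes formed. Treated for 2 h, either at 10 μM or across a concentration range, or at 10 μM over a time course. RIPA lysates (~30 µg protein) blotted for p-AMPK/AMPK and p-ACC/ACC, detected by ECL. The p-AMPK/AMPK ratio is expressed as fold of the DMSO vehicle.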

Mus musculus [5] = assay: Antihyperglycemic activity in db/db mouse assessed as reduction in fasting blood glucose level at 100 mg/kg, ig administered once daily for 2 to 6 weeks; type: functional, organism-based; conditions: time 2-6 weeks; procedure, shortened: as §2
Mus musculus [6] = assay: Activation of AMPK in normal lean C57BL/6 mouse assessed as increase in phosphorylated ACC level in heart tissue at 100 mg/kg, ig administered for 4 weeks by Western blot analysis; type: functional, organism-based
Procedure, shortened: (§4)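 Male C57BL/6 mice, 9 weeks old, dosed intragastrically once daily for 4 weeks alongside vehicle controls. Heart and skeletal muscle were homogenized in RIPA buffer with protease/phosphatase inhibitors and centrifuged at 10,600 g for 20 min. About 30 µg protein was blotted for p-AMPK and p-ACC and detected by ECL.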

[7] = Induction of cardiac hypertrophy in normal lean C57BL/6 mouse assessed as increase in cardiac glycogen level at 100 mg/kg, ig administered for 4 weeks by PAS staining based analysis; type: organism-based; conditions: in vivo, po, 672 h
Procedure, shortened: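 Male C57BL/6 mice, 9 weeks old, dosed intragastrically daily for 4 weeks. After saline perfusion, organ weights and tibia length were recorded. Heart pieces were fixed in 4% paraformaldehyde, embedded in paraffin and stained with periodic acid-Schiff to show glycogen.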

[8] = Toxicity in C57BL/6 mouse assessed as change in gross morphology of heart at 50 to 200 mg/kg, ig administered for 4 weeks; type: organism-based; conditions: in vivo, po, 672 h, dose 50-200 mg/kg
Procedure, shortened: (§5)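 Male C57BL/6 mice (6 per group) given 50, 100 or 200 mg/kg intragastrically daily for 4 weeks. Saline-perfused hearts were weighed and examined for gross morphology, with representative hearts chosen by similar body weight. Heart weight was expressed relative to body weight and to tibia length.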

Mus musculus [9] = assay: Activation of AMPK in normal lean C57BL/6 mouse assessed as increase in phosphorylated AMPK level in heart tissue at 100 mg/kg, ig administered for 4 weeks by Western blot analysis; type: functional, organism-based; procedure, shortened: as §4
C2C12 [10] = assay: Activation of AMPK in mouse C2C12 cells assessed as increase in ACC phosphorylation measured after 2 hrs by Western blotting analysis; type: cell-based; conditions: filed as activator, dose 0.1-20 µM; procedure, shortened: as §3
Huh-7 [11] = assay: Activation of AMPK in human HuH-7 cells assessed as increase in AMPK phosphorylation at 1 to 20 uM measured after 2 to 12 hrs by Western blotting analysis; type: cell-based; conditions: filed as activator, dose 1-20 µM, time 2-12 hrs
Procedure, shortened: (§6)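 HepG2 and HuH-7 cells in medium with 10% FBS and penicillin/streptomycin at 37 °C, 5% CO₂. Treated with a range of concentrations for 2 h, or with 10 μM over a time course. Cells lysed in RIPA buffer with protease/phosphatase inhibitors; ~30 µg protein per lane blotted for p-AMPK, AMPK, p-ACC, ACC, with GAPDH or β-actin as loading control. Detected by ECL.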

Huh-7 [12] = assay: Activation of AMPK in human HuH-7 cells assessed as increase in ACC phosphorylation at 1 to 20 uM measured after 2 to 12 hrs by Western blotting analysis; type: cell-based; conditions: filed as activator, dose 1-20 µM, time 2-12 hrs; procedure, shortened: as §6
[13] = Inhibition of mitochondrial complex 1 in human HepG2 cells assessed as increase in AMP/ATP ratio at 10 uM; type: cell-based; conditions: hepg2, 10 µM
Procedure, shortened: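 HepG2 cells treated with 10 μM or 0.5 μM compound, or DMSO. Cellular ADP:ATP and AMP:ATP ratios were measured. Three replicates, given as mean ± SD and compared by Student's t test.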

[14] = Inhibition of bovine heart mitochondrial complex 1 at 5 to 20 uM measured every minute for 2 hrs by microplate reader based assay; type: tissue-based, Bos taurus; conditions: cattle, dose 5-20 µM
Procedure, shortened: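 Bovine heart mitochondria in detergent were captured on a complex I antibody-coated plate for 2 h at room temperature. Phospholipids were added, then complex I solution with compound, rotenone control or DMSO. NADH oxidation was followed as the fall in A340, read every minute for at least 2 h at 30 °C.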

[15] = Induction of cardiac hypertrophy in db/db mouse at 100 mg/kg, ig administered for 10 weeks; type: organism-based; conditions: in vivo, po, 1680 h
[16] = Metabolic stability in ICR/CD-1 mouse liver microsomes assessed as compound remaining preincubated for 5 mins followed by NADPH addition and measured up to 45 mins by LC/MS analysis; type: ADME, Microsome; conditions: time 50 min, read-out: Stabilty; procedure, shortened: as §1
[17] = Toxicity in C57BL/6 mouse assessed as change in heart weight/tibia length ratio at 50 to 200 mg/kg, ig administered for 4 weeks; type: organism-based; conditions: in vivo, po, 672 h, dose 50-200 mg/kg; procedure, shortened: as §5
C2C12 [18] = assay: Activation of AMPK in mouse C2C12 cells assessed as increase in AMPK phosphorylation at Thr172 residue at 10 uM measured after 2 hrs by Western blot analysis; type: cell-based; conditions: filed as activator; procedure, shortened: as §3
C2C12 [19] = assay: Activation of AMPK in mouse C2C12 cells with SiRNA-induced LKB1 knock down assessed as increase in AMPK phosphorylation; type: cell-based
[20] = Metabolic stability in ICR/CD-1 mouse liver microsomes assessed as intrinsic clearance preincubated for 5 mins followed by NADPH addition and measured up to 45 mins by LC/MS analysis; type: ADME, Microsome; conditions: time 50 min, read-out: CLH
Procedure, shortened: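 Compound and liver microsomes in preheated potassium phosphate buffer, held at 37 °C for 5 min. Reaction started with NADPH and stopped at 0, 5, 15, 30 and 45 min with acetonitrile containing tolbutamide internal standard. Samples centrifuged at 6000 rpm for 15 min, supernatant analysed by LC/MS. Ketanserin run as assay control. Performed by a contract lab.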

Homo sapiens = species on record: Homo sapiens; assay: Activation of AMPK alpha1/beta1/gamma1 (unknown origin)

## CC(C)(Oc1ccc(Cl)cc1)C(=O)Nc1ccc(OCc2ccc(C#N)cc2)cc1
C2C12 [1]
  Activity: Active
[2]
  half-life: 1.62 h
[3]
  Activity: Non-Toxic
C2C12 [4]
  Activity: Tde
Mus musculus [5]
  Activity: Active
Mus musculus [6]
  Activity: inactive
[7]
  Activity: Non-Toxic
[8]
  Activity: Non-Toxic
Mus musculus [9]
  Activity: inactive
C2C12 [10]
  Activity: Dose-dependent effect
Huh-7 [11]
  Activity: Active
Huh-7 [12]
  Activity: Active
[13]
  inhibition (INH): Not Active
[14]
  inhibition (INH): Not Active
[15]
  Activity: Non-Toxic
[16]
  remaining at 0.75 h: 39%
[17]
  Activity: Non-Toxic
C2C12 [18]
  Activity: Active
C2C12 [19]
  Activity: inactive
[20]
  CLint scaled: 152 mL/min/kg
Homo sapiens
  Activity: inactive
